Experimental data taken from ChEMBL document CHEMBL1136314, “Biphenyl-based analogues of thiolactomycin, active against Mycobacterium tuberculosis mtFabH fatty acid condensing enzyme” (Bioorg Med Chem Lett, 2003).
pIC50: −log10 of the molar value.

biological target: T1, Mycobacterial beta-ketoacyl-[acyl-carrier-protein] synthase III (Mycobacterium tuberculosis, UniProt P9WNG3); test: In vitro inhibitory activity against the recombinant Mycobacterium tuberculosis Beta-ketoacyl-ACP synthase III mtFabH condensing enzyme.; set-up: species or system H37Rv
T1 sequence (P9WNG3 whole entry): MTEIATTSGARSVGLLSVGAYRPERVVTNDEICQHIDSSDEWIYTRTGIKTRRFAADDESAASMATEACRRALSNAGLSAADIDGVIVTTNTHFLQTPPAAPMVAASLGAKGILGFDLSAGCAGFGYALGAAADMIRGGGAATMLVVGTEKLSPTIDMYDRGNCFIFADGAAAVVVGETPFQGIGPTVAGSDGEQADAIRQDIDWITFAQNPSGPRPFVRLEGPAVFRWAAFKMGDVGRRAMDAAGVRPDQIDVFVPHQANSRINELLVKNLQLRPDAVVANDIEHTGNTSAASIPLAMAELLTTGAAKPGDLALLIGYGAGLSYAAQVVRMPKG
Summary of the method: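 Direct end-point scintillation proximity assay with E. coli-expressed recombinant mtFabH (1.0 nM), biotinylated malonyl-ecACP, and myristoyl-CoA in 100 mM sodium phosphate with 0.01% CHAPS and 1 mM DTT. Compounds in DMSO were tested from 500 down to 0.98. After a 5-min 30 °C preincubation, [3H]myristoyl-CoA was added and reacted 20 min at 30 °C. Ethanol quench, streptavidin beads, bead-bound radioactivity counted, IC50 derived.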

Question: How did the pIC50 turn out when CC1=C(O)C(C)(Cc2cc(F)cc(F)c2)SC1=O (configuration not stated) was run?
Answer: 3.58

Question: CC1=C(O)C(C)(Cc2ccc(-c3ccc(CO)cc3)cc2)SC1=O (configuration not stated) was tested. Which pIC50 did it give?
Answer: 4.72

Question: With CC1=C(O)C(C)(Cc2ccc(-c3ccc(C=O)cc3)cc2)SC1=O (configuration not stated) as the compound, how does the pIC50 read?
Answer: 4.54

Question: How did the pIC50 turn out when COc1cccc(CC2(C)SC(O)=C(C)C2=O)c1 (configuration not stated) was run?
Answer: < 3.30

Question: With CC1=C(O)C(C)(Cc2ccc(-c3ccc(C(C)(C)C)cc3)cc2)SC1=O (configuration not stated) as the compound, how does the pIC50 read?
Answer: 4.60

Question: CC1=C(O)C(C)(Cc2ccc(-c3ccc(C)cc3)cc2)SC1=O (configuration not stated) was tested. Which pIC50 did it give?
Answer: 4.28

Question: CC1=C(O)C(C)(Cc2ccccc2)SC1=O (configuration not stated) was tested. Which pIC50 did it give?
Answer: < 3.60

Question: With CC1=C(O)C(C)(Cc2ccc(I)cc2)SC1=O (configuration not stated) as the compound, how does the pIC50 read?
Answer: 3.82

Question: With CC(=O)Nc1cccc(-c2ccc(CC3(C)SC(O)=C(C)C3=O)cc2)c1 (configuration not stated) as the compound, how does the pIC50 read?
Answer: 3.92

Question: How did the pIC50 turn out when CC1=C(O)C(C)(Cc2ccc(-c3ccc(COCc4ccccc4)cc3)cc2)SC1=O (configuration not stated) was run?
Answer: 4.77

Question: CC1=C(O)C(C)(Cc2ccc(F)cc2F)SC1=O (configuration not stated) was tested. Which pIC50 did it give?
Answer: 3.61

Question: How did the pIC50 turn out when CC1=C(O)C(C)(Cc2cccc(Oc3ccccc3)c2)SC1=O (configuration not stated) was run?
Answer: 4.28

Question: CC1=C(O)C(C)(Cc2cccc(-c3ccccc3)c2)SC1=O (configuration not stated) was tested. Which pIC50 did it give?
Answer: 3.67

Question: COc1ccc(CC2(C)SC(O)=C(C)C2=O)cc1 (configuration not stated) was tested. Which pIC50 did it give?
Answer: 3.81

Question: CC1=C(O)C(C)(Cc2ccc(C(C)(C)C)cc2)SC1=O (configuration not stated) was tested. Which pIC50 did it give?
Answer: 4.37

Question: CC1=C(O)C(C)(Cc2ccc(-c3ccccc3)cc2)SC1=O (configuration not stated) was tested. Which pIC50 did it give?
Answer: 4.29

Question: With CC1=C(O)C(C)(Cc2ccc(C)cc2)SC1=O (configuration not stated) as the compound, how does the pIC50 read?
Answer: 3.95
